GalR3 antag: blocks the human galanin receptor 3 | HEK293 GalR3-CNG cAMP membrane potential fluorescence; galR3 body fused to GalR1 C-terminus | inhibition, % at 3 µM | hit rate 0.44% among 360,000;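 active means inhibition above the screen-wide average plus 3 SD, cut at about 13% in these data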;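 further: forskolin and galanin both at EC90 stimulate the cells; cAMP rise reported by CNG channel membrane potential dye signal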
Target sequence (O60755 1-299 limits assumed): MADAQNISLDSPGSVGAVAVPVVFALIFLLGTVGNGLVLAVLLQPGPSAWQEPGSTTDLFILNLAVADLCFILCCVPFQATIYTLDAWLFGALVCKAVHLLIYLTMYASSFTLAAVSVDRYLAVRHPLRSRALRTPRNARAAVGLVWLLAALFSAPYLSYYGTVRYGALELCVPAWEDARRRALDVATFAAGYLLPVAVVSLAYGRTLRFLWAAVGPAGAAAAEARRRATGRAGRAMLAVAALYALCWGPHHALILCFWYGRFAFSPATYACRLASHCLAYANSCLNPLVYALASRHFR
ARFGAP1 inh: inhibitors of rat ARFGAP1; Q62848; Arfgap1-stimulated ARF1 GTP hydrolysis, GDP FP detection; inhibition, % at 16.5 µM; hit rate 0.26% among 360,000; AID 651572;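 active means inhibition above a per-plate limit, mean inhibition of low control wells plus 3 SD, cut at about 25% in these data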
Target sequence (Q62848 1-136 limits assumed): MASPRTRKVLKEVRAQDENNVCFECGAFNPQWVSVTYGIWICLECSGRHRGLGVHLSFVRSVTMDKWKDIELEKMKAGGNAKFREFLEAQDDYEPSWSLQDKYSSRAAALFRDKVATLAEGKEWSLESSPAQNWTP
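Material: rat Arfgap1 catalytic domain, aa 1-136; also added: human ARF1(Δ1-17)-GTP substrate; compound dosing: one concentration, 16.5 µM, DMSO 1.26%; incubation: GTP hydrolysis reaction 2 h at 25 °C; measured by: Tracer-displacement fluorescence polarization with EDTA stop, 620/688 nm; evaluation: % inhibition from polarization; repeats: one replicate per compound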
ASAP1 GAP inh: ASAP1 ArfGAP inhibition | AID 624377 | hit rate 0.19% among 360,000 | ASAP1-stimulated ARF1 GTP hydrolysis, GDP FP detection | Q9ULH1 | inhibition, % at 16.5 µM; in the data active means inhibition above about 25%
Rin1 Abl inh: inhibitors of human Rin1-Abl protein interaction. P00519+Q13671. TR-FRET Rin1/Abl binding, biochemical. inhibition, % at 7.35 µM. hit rate 0.4% among 360,000; in the data active means inhibition above about 5%, passing the limit was not always enough
GalR3 conf: GalR3 (human) antagonism, confirmation; shares compounds with GalR3 antag; HEK293 GalR3 CNG cAMP biosensor, membrane potential fluorescence; galR3 fused to GalR1 carboxy tail; challenged with forskolin and galanin at EC90; inhibition, % at 3 µM; hit rate 59% among 1,600; AID 652245;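 active means inhibition above the primary screen's cutoff, the mean inhibition of all screened compounds plus 3 SD, cut at about 13% in these data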
HEK-CNG parental: parental cell agonism counter-screen for GalR3 antagonists; shares compounds with GalR3 antag; activation, % at 3 µM; HEK293-CNG parental cells, cAMP membrane potential fluorescence; normalised: DMSO wells 0%, forskolin wells 100%; AID 652268; hit rate 10% among 1,600; in the data active means activation above about 1.3%
Numbers stand for hits; . = inactive; / = no result given. Compounds with a hit are over-represented: about 1.2% of the library has one in this group of screens.

SMILES | GalR3 antag | ARFGAP1 inh | ASAP1 GAP inh | Rin1 Abl inh | GalR3 conf | HEK-CNG parental
C=CCn1c(CCc2ccccc2)nnc1SCC(N)=O | . | . | . | . | / | /
CCCC(=O)OC[C@H]1CN([C@H](C)c2ccccc2)S(=O)(=O)c2c(F)cccc2O1 | . | . | . | / | / | /
CC[C@H](NC(=O)[C@@H](Cc1ccccc1)NC(=O)[C@H]1O[C@@H](n2cnc3c(=O)[nH]c(N)nc32)[C@H](O)[C@@H]1O)c1ccccc1 | . | . | . | / | / | /
COC(=O)c1ccc(C2=NOC(C)(c3sc(-c4ccccc4)nc3C)C2)cc1 (stereo not given) | / | . | . | . | 31.7 | 1.5
CCCCCCn1c(NCC)nc2c1c(=O)n(C)c(=O)n2C | 32 | . | . | . | 77 | .
COc1ccc(CC(=O)Nc2ccc(S(=O)(=O)N3CCCC3)cc2)cc1OC | . | . | . | . | / | /
O=C(Nc1ccc(F)cc1)c1ccc(CN2CCc3ccccc3C2)cc1 | 103 | . | . | . | 104 | .
COc1cccc(C2=NOC(C(=O)NCC3CCCO3)C2)c1 (stereo not given) | 35.1 | . | . | . | . | .
CN(C)CCCNS(=O)(=O)c1ccc(N2CCN(Cc3ccc4c(c3)OCO4)CC2)c([N+](=O)[O-])c1 | 57 | . | . | . | 95 | .
O=C(Nc1cccc(N=Cc2cc(Br)cc(Br)c2O)c1)c1ccco1 | 17.3 | . | . | . | 13.6 | .
Cc1ccc(NC(=O)OCc2ccccc2S(C)=O)cc1 (stereo not given) | 15 | . | . | . | 29 | .
COc1ccc(NC(=O)C(NC(=O)c2ccc(=O)[nH]c2)c2ccc(C)cc2)cc1 (stereo not given) | . | . | . | . | / | /
CCC(O)C1CCN(C(=O)c2cc(COc3ccc4ncccc4c3)on2)CC1 (stereo not given) | 101.4 | . | . | . | 91.3 | .
O=c1cc(-c2ccc(O)cc2)oc2c1ccc1ccccc12 | . | . | . | . | / | /
Cc1ccc(NC(=O)COc2ccc(N(C)C(=O)C(C)(C)C)cc2)cc1S(=O)(=O)N1CCCCC1 | 93 | . | . | . | 105 | .
COc1ccc(N2C(=O)c3n[nH]c(C(C)C)c3C2c2ccc(C)cc2)cc1 (stereo not given) | . | . | . | / | / | /
COc1ccc(C(=S)N2CCCCCC2)cc1 | 12.7 | . | . | . | . | .
COC(=O)c1ccc(CSc2ncnc3c2sc2nc(N4CCOCC4)c4c(c23)CCCC4)o1 | . | . | . | . | / | /
CCSc1nsc(NC(=O)Nc2cccc(F)c2)n1 | 69 | . | . | . | 28 | .
Cc1cc(CN(C)C(=O)c2cc(COc3ccc4ncccc4c3)on2)on1 | 37.3 | . | . | . | 69.2 | .
C[C@@H]1CN([C@@H](C)CO)C(=O)CCCn2nncc2CO[C@H]1CN(C)S(=O)(=O)c1ccc(-c2ccccc2)cc1 | 13 | . | . | . | 45 | .
CCOC(=O)C1=CCN(S(=O)(=O)c2ccc(Br)cc2)C1c1cccc(F)c1 (stereo not given) | . | . | . | / | / | /
CCCCCCNS(=O)(=O)c1ccc(NC(=O)C2CCCO2)cc1 (stereo not given) | 15 | . | . | . | 26 | .
O=c1[nH]c2ccccc2c(O)c1-[n+]1ccccc1 | . | . | . | . | / | /
COCC(C)n1c(-c2ccc3c(c2)NC(=O)CO3)csc1=Nc1ccc(OC(F)F)cc1 (stereo not given) | 31 | . | . | . | 92 | .
SMILES | GalR3 antag | ARFGAP1 inh | ASAP1 GAP inh | Rin1 Abl inh | GalR3 conf | HEK-CNG parental
COc1cc(/C=N/N=C/c2cc(OC)c(O)c(OC)c2)cc(OC)c1O | . | . | . | . | / | /
Cc1cc(C(=O)N/N=C(\CCC(=O)O)c2cccs2)c2ccccc2n1 | 17.0 | . | . | . | . | .
COc1cc2c(cc1OC)/C(=C/C(=O)c1ccc(OC)c([N+](=O)[O-])c1)NCC2 | 19 | . | . | . | 25 | .
CCCCOC(=O)C1=C(C)N(C)C(=O)NC1c1cc2c(cc1Br)OCO2 (stereo not given) | . | . | . | . | / | /
O=C(c1ccccc1)N1CCC2CCN(S(=O)(=O)c3ccccc3)CC21 (stereo not given) | . | . | . | / | / | /
Cc1ccc(Oc2ccc(OCC(=O)Nc3ccncc3)cc2)cc1 | 104.5 | . | . | . | 109.3 | .
COc1cc2oc(-c3ccc(O)cc3)cc(=O)c2c(OC)c1O | . | . | . | . | / | /
CCN1CC2=C(OC(N)=C(C#N)C2c2cccs2)/C(=C/c2cccs2)C1 (stereo not given) | . | . | . | . | / | /
COc1cc(/C=C/C2=NNC(=O)CC2)cc(OC)c1OC | 20 | . | . | . | 16 | .
CCCCCCCCN1C(=O)[C@@H](CC(=O)NCCCOC)C[C@@]2(C(=O)OC)C1=C[C@H](C(C)(C)C)O[C@@H]2C | . | . | . | / | / | /
CNC(=S)N/N=C/c1ccc(OCC(=O)Nc2c(C)cc(C)cc2C)c(OC)c1 | 19 | . | . | . | 23 | .
COc1ccccc1N1C(=O)S/C(=C\c2cc(C)n(C)c2C)C1=O | 19 | . | . | . | . | .
Cc1noc(C)c1NC(=O)N(C)C[C@H]1Oc2ccc(NS(=O)(=O)c3ccccc3)cc2C(=O)N([C@H](C)CO)C[C@@H]1C | . | . | . | . | / | /
C[C@@H]1CN([C@H](C)CO)C(=O)c2cccc(NC(=O)c3ccncc3)c2O[C@@H]1CN(C)Cc1ccc(C(=O)O)cc1 | . | . | . | . | / | /
COCC1CCCN(C(=O)c2cc(COc3ccc4ncccc4c3)on2)C1 (stereo not given) | 100.0 | . | . | . | 125.2 | .
CCOC(=O)c1cc(-c2ccc(C#N)cc2)nc2c1c(C)nn2CCC#N | 22 | . | . | . | . | 1.7
Cc1nn(-c2ccc(NC(=O)c3ccncc3)cc2)c(C)c1Cl | 74.5 | . | . | . | 109.5 | .
COCCCNC(=O)C[C@H]1C[C@@]2(C(=O)OC)C(=C[C@H](COCc3ccccc3)O[C@@H]2C)N(Cc2ccc3c(c2)OCO3)C1=O | . | . | . | / | / | /
O=C(NCc1ccccc1)c1cc[n+](CC(=O)c2cccs2)cc1 | 13.2 | . | . | . | . | .
COc1ccc(/C=C/C(=O)Nc2ccccc2)cc1S(=O)(=O)N1CCOCC1 | . | . | . | . | / | /
N#CCSc1nc(N)c(C#N)c(C2CCCCC2)c1C#N | 72 | . | . | . | 88 | .
COc1ccc(OC)c(S(=O)(=O)NCC2CCN(C(=O)C(=O)c3cc4ccccc4o3)CC2)c1 | . | . | . | / | / | /
COc1ccc(/C=C2\SC(=N)N(c3ccc(F)cc3)C2=O)cc1OC | 18.5 | . | . | . | 16.7 | .
Cc1[nH]nc2c1C(c1ccc(Br)cc1)N(Cc1ccccc1)C2=O (stereo not given) | . | . | . | / | / | /
COc1ccc(CN2CCC(C(=O)Nc3ccc(Oc4ccccc4)nc3)CC2)cc1F | 62.4 | . | . | . | 101.2 | .
CNC(=O)c1nnsc1S(=O)(=O)c1ccc(Cl)cc1 | . | . | . | . | / | /
Cc1ccc(NC(=O)C(c2ccc(Cl)cc2Cl)N2CCCC2)cc1 (stereo not given) | . | . | . | . | / | /
Cc1ccc(/C=C/C(=O)O)cc1S(=O)(=O)N1CCc2ccccc2C1 | 15 | . | . | . | . | .
